Consider 1 molecule from ChEMBL document CHEMBL4052623, “Synthesis and antiproteasomal activity of novel O-benzyl salicylamide-based inhibitors built from leucine and phenylalanine” (Eur J Med Chem, 2017).

Activity calls are given as the source filed them. The rule behind the calls is not given here.

Series [1] concerns the target Proteasome Macropain subunit (Homo sapiens) (UniProt P49721). Put plainly: Inhibition of trypsin like activity of 26S proteasome beta 2 subunit in human U266 cells assessed as residual activity using […] as substrate at 10 uM preincubated for 1 hr followed by substrate addition and measured after 4 hrs by fluorescence assay relative to control. It counts as cell-based.

Series [2] has as its system U2OS. In words: Antiproliferative activity against human U2OS cells up to 1 uM after 24 hrs by live-cell imaging microscopic analysis. It counts as functional, cell-based. Put shortly:
(§1)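 U2OS degron-GFP cells plated at 10,000 cells/well and treated with a range of compound concentrations. Proliferation followed by live-cell time-lapse imaging as percent confluence (occupied image area) over time, up to 72 h.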

Series [3] relates to U-266. In words: Induction of apoptosis in human U266 cells assessed as increase in caspase-3/7 activity using Ac-DEVD-AMC as substrate at 250 nM by fluorescence assay. It counts as functional, cell-based. Conditions: TDE = time-dependent effect. Summed up:
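Homogenates clarified at 10,000 × g for 30 min at 4 °C and protein-equalised. Lysates incubated with 100 µM Ac-DEVD-AMC in pH 7.3 PIPES/EGTA/MgCl2/DTT buffer. Fluorescence read at 355/460 nm and normalised to untreated control.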

The species entered for series [4] is Homo sapiens. Put plainly: Inhibition of proteasome in human U266 cells assessed as increase in p27KIP level up to 24 hrs by Western blot method. The series is classed as cell-based. Summed up:
(§2)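 Treated U266 cells harvested in Laemmli sample buffer. Proteins separated by SDS-PAGE and electroblotted to nitrocellulose. Membranes blocked, probed overnight with specific primary antibodies, then detected with peroxidase-conjugated secondary antibodies.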
A general note: A western blot detects proteins with antibodies after separation by electrophoresis.

The test system of series [5] is U2OS. In words: Antiproliferative activity against human U2OS cells at 200 nM after 72 hrs by live-cell imaging microscopic analysis. It counts as functional, cell-based. Summed up: as §1
Series [6] deals with U-266. Put plainly: Induction of apoptosis in human U266 cells assessed as caspase-7 cleavage at 250 nM after 16 to 24 hrs by Western blot method. The series is classed as functional, cell-based. Put shortly: as §2
Series [7] relates to U-266. Put plainly: Induction of apoptosis in human U266 cells assessed as downregulation of Mcl-1 level at 250 nM after 16 to 24 hrs by Western blot method. It counts as functional, cell-based. Put shortly:
as §2

Series [8] concerns U2OS. Put plainly: Antiproliferative activity against human U2OS cells up to 1 uM after 48 hrs by live-cell imaging microscopic analysis. The series is classed as functional, cell-based. Put shortly:
as §1

Series [9] deals with T1, Proteasome Macropain subunit MB1 (Homo sapiens) (UniProt P28074).
T1 sequence (whole entry): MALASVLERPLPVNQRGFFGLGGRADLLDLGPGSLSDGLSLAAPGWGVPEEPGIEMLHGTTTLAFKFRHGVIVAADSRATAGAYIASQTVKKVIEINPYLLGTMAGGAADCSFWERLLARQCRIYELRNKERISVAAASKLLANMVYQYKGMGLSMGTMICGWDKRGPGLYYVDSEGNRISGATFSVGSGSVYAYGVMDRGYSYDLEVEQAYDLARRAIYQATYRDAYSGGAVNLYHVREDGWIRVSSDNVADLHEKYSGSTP
In words: Inhibition of chymotrypsin like activity of 26S proteasome beta 5 subunit in human U266 cells assessed as residual activity using N-Suc-LLVY-AMC as substrate at 10 uM preincubated for 1 hr followed by substrate addition and measured after 4 hrs by fluorescence assay relative to control. It counts as cell-based.

Series [10] deals with K562. Put plainly: Antiproliferative activity against human K562 cells after 72 hrs by calcein AM staining based fluorescence assay. The series is classed as functional. Conditions: K562, 72 h. Summed up:
(§3)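 Cells treated with three-fold compound dilutions in triplicate for 72 h. Calcein AM added afterwards and live-cell fluorescence read at 485/538 nm (ex/em). GI50, the concentration lethal to 50% of tumour cells, calculated from dose-response curves.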

Series [11] relates to U-266. In words: Effect on alpha-tubulin protein levels in human U266 cells at 250 nM after 2 to 24 hrs by Western blot analysis. The series is classed as ADME, cell-based. Conditions: u-266, 0.25 µM. Put shortly:
as §2

For series [12], the species on record is Homo sapiens. Put plainly: Inhibition of proteasome in human U266 cells assessed as increase in accumulation of polyubiquitinated proteins at 250 nM by Western blot analysis. Particulars: TDE = time-dependent effect. It counts as cell-based. Put shortly:
as §2

Series [13] relates to U2OS. Put plainly: Cytotoxicity against human U2OS cells at 6.25 uM after 16 hrs by live-cell imaging microscopic analysis. It counts as cell-based. Put shortly:
as §1

Series [14] has as its system U-266. In words: Effect on beta-actin protein levels in human U266 cells at 250 nM after 2 to 24 hrs by Western blot analysis. The series is classed as ADME, cell-based. Particulars: u-266, 0.25 µM. Put shortly:
as §2

The species entered for series [15] is Homo sapiens. Put plainly: Inhibition of proteasome in human U2OS cells stably expressing GFP fused to short degron assessed as increase in GFP accumulation pre-incubated for 1 hr and measured after 9 hrs by live-cell imaging microscopy. It counts as cell-based.
Series [16] concerns the target T2, Proteasome component C5 (Homo sapiens) (UniProt P20618).
T2 sequence (whole entry): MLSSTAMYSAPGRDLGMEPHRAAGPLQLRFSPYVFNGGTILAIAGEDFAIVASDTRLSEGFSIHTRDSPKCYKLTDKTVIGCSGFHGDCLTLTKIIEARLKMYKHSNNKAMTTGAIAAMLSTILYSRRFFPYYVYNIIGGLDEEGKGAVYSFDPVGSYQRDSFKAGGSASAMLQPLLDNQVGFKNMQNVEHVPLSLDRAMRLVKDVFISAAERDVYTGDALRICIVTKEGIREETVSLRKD
Put plainly: Inhibition of caspase like activity of 26S proteasome beta 1 subunit in human U266 cells assessed as residual activity using […] as substrate at 10 uM preincubated for 1 hr followed by substrate addition and measured after 4 hrs by fluorescence assay relative to control. The series is classed as cell-based.

For series [17], the system named is U-266. Put plainly: Induction of apoptosis in human U266 cells assessed as PARP1 cleavage at 250 nM after 16 to 24 hrs by Western blot method. It counts as functional, cell-based. Summed up:
as §2

The test system of series [18] is U-266. In words: Antiproliferative activity against human U266 cells after 72 hrs by calcein AM staining based fluorescence assay. The series is classed as functional. Conditions: U-266, 72 h. Put shortly:
as §3

In series [19] the test system is CCRF-CEM. Put plainly: Antiproliferative activity against human CEM cells after 72 hrs by calcein AM staining based fluorescence assay. The series is classed as functional. Summed up:
as §3

The species entered for series [20] is Homo sapiens. Put plainly: Inhibition of proteasome in human U2OS cells stably expressing GFP fused to short degron assessed as increase in GFP accumulation at 200 nM […] by live-cell imaging microscopy. The series is classed as cell-based.
For series [21], the target named is T3, Proteasome Macropain subunit MB1 (Homo sapiens, UniProt P28074).
T3 sequence (P28074 whole entry): T1 sequence (whole entry)
In words: Inhibition of chymotrypsin-like activity of 26S proteasome beta 5 subunit in human U266 cells using Suc-LLVY-aminoluciferin as substrate after 1 hr by Proteosome-Glo luminescence assay. It counts as cell-based. Put shortly:
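U266 multiple myeloma cells plated at 20,000 cells/well and exposed to varying compound concentrations for 1 h at 37 °C, in duplicate. 26S proteasome activity measured immediately as luciferase-coupled hydrolysis of the β5 substrate Suc-LLVY-aminoluciferin (Proteasome-Glo), read by luminescence. Activity normalised to untreated cells; IC50 derived from dose-response curves.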

Proteasome Macropain subunit (Homo sapiens), sequence (P49721 whole entry): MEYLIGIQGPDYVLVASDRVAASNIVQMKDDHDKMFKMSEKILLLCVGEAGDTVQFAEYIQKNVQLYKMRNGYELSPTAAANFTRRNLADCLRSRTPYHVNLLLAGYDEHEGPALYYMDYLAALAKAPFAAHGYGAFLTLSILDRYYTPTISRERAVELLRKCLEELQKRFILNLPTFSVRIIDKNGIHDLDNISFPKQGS

Consider `CC(C)CC(C=O)NC(=O)[C@H](Cc1ccccc1)NC(=O)[C@H](CC(C)C)NC(=O)c1cc(Cl)ccc1OCc1ccccc1` (stereo partly specified), for which the Activity in series [1] was 81.8%; in [3], “Tde”; in series [9], 13.4%; in series [11], “Non-Toxic”; in series [13], “Toxic”; in [14], “Non-Toxic”. Further, the Activity in series [16] was 74.6%. Also, the outcome in series [2] and in series [5] was inactive. Further, the inhibition entry was “Dose-dependent effect” in series [4], “Tde” in [12] and “Dose-dependent effect” in series [15]. The outcome in [6], in series [7], in series [8] and in series [17] was Active. For the same molecule, the GI50 – broadly, the concentration that inhibits growth by half – in [10] is 570 nM; in [18], 150 nM; in series [19], 280 nM. In addition, the inhibition entry in series [20] was “Active”. The midpoint of inhibition in [21], the IC50, lay at 90 nM.
